“And” between values parts separate entries of the source, which are not always exact repeats. Equal entries are not always repeated.
What was measured:
[1] = target: IBC^R568Q fragment of IP3R1 (Rattus norvegicus, UniProt P29994, R568Q); assay: Equilibrium-competition 3H-IP3 binding to IBC^R568Q
Summary of the method: (§1)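 His6-tagged rat IP3R1 IBC (residues 224–604, S1 site included), wild type or point mutant, expressed in E. coli BL21(DE3) (0.5 mM IPTG, 20 h, 15°C). Lysate (~1–10 µg protein) incubated 5 min at 4°C in CLM (pH 7.0, free Ca2+ 220 nM) with 3H-IP3 (0.75–3 nM) and competitor. PEG/γ-globulin precipitation, scintillation counting. Hill fit; Kd by Cheng–Prusoff; ΔpKd from log differences.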

[2] = target: NT (residues 1–604) of IP3R1 (Rattus norvegicus, UniProt P29994, DEL318-332); assay: Equilibrium-competition 3H-IP3 binding to the NT fragment; details: for Binding ΔpKd, IP3 / AdA: pair IP3 / AdA
Summary of the method: (§2)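 Rat IP3R1 N-terminal fragment (residues 1–604, lacking S1 site), His6-tagged, wild type or point mutant, expressed in E. coli BL21(DE3) as bacterial lysate (~1–10 µg protein). Competed against 1.5 nM 3H-IP3 for 5 min at 4°C in TEM (50 mM Tris, 1 mM EDTA, pH 8.3) or, for wild-type NT only, CLM (pH 7.0). Counted after PEG precipitation. Hill fit; Kd by Cheng–Prusoff; ΔpKd from log values.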

[3] = target: IBC (IP3-binding core, residues 224–604 of IP3R1) (Rattus norvegicus, UniProt P29994); assay: Equilibrium-competition 3H-IP3 binding to the IBC; details: CLM
Summary of the method: as §1

[4] = target: IP3R1^R568Q (Rattus norvegicus, UniProt P29994, DEL318-332/R568Q); assay: Ca2+ release from permeabilized DT40 cells expressing only IP3R1^R568Q; type: cell-based
Summary of the method: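 Mag-fluo-4 AM (20 µM, 1 h, 20°C) loaded into DT40 cells lacking endogenous IP3R and stably expressing mutant rat IP3R1. Cells were saponin-permeabilized (10 µg·mL−1) into Mg2+-free CLM with 10 µM FCCP, free Ca2+ ~220 nM. Stores were loaded with 1.5 mM MgATP before test compound was added. Fluorescence was read at 485/520 nm, 20°C. Release is a fraction of ATP-dependent uptake, Hill-fitted for EC50, with ΔpEC50 versus wild type from log values. Three determinations per experiment, 4–6 experiments.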

[5] = system: IP3R; details: recalculated from published data; ref Takahashi et al., 1994a,b,c; cited from earlier work
[6] = target: NT^R568Q fragment of IP3R1 (Rattus norvegicus, UniProt P29994, DEL318-332/R568Q); assay: Equilibrium-competition 3H-IP3 binding to NT^R568Q
Summary of the method: as §2

[7] = target: full-length IP3R1 (Rattus norvegicus, UniProt P29994); type: binding; details: full-length IP3R1, TEM
[8] = target: rat IP3R1 (recombinant, expressed in DT40 cells) (Rattus norvegicus, UniProt P29994); assay: Ca2+ release from intracellular stores of permeabilized DT40-IP3R1 cells; type: cell-based; details: for fold more potent than IP3 in functional assays: Ca2+ release, relative to IP3
[9] = target: NT^R504Q fragment of IP3R1 (Rattus norvegicus, UniProt P29994, DEL318-332/R504Q); assay: Equilibrium-competition 3H-IP3 binding to NT^R504Q; details: TEM
Summary of the method: as §2

[10] = target: IBC^R504Q fragment of IP3R1 (Rattus norvegicus, UniProt P29994, R504Q); assay: Equilibrium-competition 3H-IP3 binding to IBC^R504Q; details: CLM
Summary of the method: as §1

[11] = target: IP3R1^R504Q (Rattus norvegicus, UniProt P29994, DEL318-332/R504Q); assay: Ca2+ release from permeabilized DT40 cells expressing only IP3R1^R504Q; type: cell-based
Chain of IP3R1^R504Q (P29994 1-2735 isoform P29994-2 R489Q): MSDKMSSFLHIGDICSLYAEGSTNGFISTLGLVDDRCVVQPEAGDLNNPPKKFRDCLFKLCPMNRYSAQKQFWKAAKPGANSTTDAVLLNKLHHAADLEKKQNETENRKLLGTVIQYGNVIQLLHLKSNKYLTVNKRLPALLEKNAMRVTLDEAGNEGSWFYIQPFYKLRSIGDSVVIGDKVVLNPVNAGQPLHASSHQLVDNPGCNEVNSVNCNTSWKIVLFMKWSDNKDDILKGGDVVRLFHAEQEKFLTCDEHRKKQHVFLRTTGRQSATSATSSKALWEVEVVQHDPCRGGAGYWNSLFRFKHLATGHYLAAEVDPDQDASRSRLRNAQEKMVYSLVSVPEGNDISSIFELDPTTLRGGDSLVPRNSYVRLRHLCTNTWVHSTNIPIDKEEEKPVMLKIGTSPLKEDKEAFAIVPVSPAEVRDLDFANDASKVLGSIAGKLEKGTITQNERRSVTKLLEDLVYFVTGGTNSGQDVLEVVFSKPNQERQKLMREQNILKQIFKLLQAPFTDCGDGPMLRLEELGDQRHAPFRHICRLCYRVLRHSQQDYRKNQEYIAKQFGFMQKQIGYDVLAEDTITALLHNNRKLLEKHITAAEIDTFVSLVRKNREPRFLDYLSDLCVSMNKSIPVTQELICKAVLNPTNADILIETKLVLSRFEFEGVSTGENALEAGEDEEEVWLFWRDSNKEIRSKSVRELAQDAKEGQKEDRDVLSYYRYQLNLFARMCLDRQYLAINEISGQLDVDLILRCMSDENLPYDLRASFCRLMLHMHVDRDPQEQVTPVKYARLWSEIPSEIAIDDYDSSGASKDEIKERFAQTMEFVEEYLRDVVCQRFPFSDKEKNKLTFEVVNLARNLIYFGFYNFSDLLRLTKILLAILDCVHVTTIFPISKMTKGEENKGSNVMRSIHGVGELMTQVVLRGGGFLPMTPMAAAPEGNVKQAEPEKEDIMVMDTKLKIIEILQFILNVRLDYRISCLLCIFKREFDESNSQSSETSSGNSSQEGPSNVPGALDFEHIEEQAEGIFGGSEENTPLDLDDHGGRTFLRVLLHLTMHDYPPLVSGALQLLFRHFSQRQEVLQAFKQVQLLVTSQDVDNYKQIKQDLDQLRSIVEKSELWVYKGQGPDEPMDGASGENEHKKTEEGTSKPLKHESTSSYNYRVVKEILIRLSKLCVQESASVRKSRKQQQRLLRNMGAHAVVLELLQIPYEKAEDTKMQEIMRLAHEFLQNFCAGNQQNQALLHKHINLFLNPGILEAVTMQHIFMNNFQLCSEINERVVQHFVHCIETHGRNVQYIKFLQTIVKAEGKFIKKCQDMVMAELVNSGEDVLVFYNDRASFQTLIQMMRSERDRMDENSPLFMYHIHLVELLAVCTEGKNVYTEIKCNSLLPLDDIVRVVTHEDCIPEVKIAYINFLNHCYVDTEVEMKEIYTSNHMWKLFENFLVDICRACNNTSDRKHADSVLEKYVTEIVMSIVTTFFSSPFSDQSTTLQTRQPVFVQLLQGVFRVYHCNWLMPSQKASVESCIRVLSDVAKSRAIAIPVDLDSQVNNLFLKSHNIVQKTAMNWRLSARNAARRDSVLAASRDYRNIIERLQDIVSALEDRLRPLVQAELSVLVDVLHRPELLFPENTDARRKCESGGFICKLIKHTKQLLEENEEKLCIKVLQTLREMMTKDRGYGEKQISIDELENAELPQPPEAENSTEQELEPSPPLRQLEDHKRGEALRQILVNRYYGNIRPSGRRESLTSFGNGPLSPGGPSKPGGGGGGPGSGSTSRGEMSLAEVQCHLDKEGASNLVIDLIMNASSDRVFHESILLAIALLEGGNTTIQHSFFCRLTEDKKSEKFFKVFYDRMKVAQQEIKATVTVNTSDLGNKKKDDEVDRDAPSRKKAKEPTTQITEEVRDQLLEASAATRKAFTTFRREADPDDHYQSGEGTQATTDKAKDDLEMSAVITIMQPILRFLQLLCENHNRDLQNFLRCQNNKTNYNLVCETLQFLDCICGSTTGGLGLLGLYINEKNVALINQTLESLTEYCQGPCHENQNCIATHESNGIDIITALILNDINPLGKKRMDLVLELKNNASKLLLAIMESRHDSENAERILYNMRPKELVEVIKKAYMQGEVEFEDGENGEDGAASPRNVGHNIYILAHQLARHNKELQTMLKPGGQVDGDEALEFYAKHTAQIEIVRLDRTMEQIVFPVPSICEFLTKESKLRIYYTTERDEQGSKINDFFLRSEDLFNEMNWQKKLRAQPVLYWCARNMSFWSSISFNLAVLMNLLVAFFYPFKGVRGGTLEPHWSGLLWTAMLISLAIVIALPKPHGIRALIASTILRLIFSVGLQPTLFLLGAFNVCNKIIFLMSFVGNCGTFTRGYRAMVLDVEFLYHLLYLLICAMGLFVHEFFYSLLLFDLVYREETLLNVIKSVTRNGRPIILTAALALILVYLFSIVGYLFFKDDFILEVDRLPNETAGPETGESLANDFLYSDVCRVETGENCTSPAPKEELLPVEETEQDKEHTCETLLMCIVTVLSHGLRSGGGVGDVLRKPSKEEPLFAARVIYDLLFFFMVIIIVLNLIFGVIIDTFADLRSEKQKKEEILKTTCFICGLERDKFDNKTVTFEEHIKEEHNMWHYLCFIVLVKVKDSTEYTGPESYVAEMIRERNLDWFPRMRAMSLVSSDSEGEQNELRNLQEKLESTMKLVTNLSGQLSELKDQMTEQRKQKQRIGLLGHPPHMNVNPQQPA

Chain of IBC^R568Q fragment of IP3R1 (P29994 224-604 R568Q): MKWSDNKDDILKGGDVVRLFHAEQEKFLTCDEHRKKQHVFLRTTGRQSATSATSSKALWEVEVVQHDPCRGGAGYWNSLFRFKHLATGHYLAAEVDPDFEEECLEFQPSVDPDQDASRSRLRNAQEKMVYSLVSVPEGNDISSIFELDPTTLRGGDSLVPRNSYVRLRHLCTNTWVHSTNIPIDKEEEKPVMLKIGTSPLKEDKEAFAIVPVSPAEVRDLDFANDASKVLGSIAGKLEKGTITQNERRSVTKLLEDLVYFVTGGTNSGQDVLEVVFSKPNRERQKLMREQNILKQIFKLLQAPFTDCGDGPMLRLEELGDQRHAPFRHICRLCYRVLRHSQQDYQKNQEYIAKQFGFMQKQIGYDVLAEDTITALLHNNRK
Chain of IBC^R504Q fragment of IP3R1 (P29994 224-604 R504Q): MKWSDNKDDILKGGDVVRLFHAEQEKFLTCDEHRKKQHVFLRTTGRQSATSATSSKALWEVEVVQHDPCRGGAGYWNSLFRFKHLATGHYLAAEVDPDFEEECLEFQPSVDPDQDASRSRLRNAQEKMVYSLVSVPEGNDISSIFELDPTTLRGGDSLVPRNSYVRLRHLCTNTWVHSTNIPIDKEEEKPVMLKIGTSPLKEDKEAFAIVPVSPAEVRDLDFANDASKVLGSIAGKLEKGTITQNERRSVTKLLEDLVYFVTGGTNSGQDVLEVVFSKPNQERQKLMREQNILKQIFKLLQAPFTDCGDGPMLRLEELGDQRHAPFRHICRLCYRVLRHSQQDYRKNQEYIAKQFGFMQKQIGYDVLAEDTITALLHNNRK
Chain of NT (residues 1–604) of IP3R1 (P29994 1-589 isoform P29994-2 limits assumed, stated change not applied): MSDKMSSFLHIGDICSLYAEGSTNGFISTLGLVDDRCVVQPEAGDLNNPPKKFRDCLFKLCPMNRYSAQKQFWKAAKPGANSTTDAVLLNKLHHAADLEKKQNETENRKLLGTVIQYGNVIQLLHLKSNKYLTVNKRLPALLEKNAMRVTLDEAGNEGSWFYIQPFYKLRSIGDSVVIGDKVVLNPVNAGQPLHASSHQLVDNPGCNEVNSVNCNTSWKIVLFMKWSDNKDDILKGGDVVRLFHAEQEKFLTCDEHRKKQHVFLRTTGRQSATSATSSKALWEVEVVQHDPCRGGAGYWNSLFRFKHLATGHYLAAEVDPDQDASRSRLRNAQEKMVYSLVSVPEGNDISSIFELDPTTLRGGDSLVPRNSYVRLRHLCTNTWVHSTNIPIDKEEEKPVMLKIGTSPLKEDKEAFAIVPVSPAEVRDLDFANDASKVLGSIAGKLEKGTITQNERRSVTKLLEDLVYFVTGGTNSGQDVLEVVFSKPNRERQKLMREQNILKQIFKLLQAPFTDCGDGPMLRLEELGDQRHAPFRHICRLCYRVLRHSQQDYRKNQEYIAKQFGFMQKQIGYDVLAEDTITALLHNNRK
Chain of IBC (IP3-binding core, residues 224–604 of IP3R1) (P29994 224-604): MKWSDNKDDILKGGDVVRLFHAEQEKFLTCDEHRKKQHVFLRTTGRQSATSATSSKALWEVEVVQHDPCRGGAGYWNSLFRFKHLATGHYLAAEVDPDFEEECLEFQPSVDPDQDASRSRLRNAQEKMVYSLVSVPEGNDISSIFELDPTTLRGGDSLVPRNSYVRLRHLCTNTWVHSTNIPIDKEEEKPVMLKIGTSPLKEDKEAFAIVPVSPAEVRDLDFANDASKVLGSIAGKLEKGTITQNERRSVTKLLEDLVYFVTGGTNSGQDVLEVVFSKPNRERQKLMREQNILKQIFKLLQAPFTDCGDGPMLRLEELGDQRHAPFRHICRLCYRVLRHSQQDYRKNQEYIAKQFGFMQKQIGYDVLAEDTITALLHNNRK
Chain of NT^R504Q fragment of IP3R1 (P29994 1-589 isoform P29994-2 R489Q limits assumed): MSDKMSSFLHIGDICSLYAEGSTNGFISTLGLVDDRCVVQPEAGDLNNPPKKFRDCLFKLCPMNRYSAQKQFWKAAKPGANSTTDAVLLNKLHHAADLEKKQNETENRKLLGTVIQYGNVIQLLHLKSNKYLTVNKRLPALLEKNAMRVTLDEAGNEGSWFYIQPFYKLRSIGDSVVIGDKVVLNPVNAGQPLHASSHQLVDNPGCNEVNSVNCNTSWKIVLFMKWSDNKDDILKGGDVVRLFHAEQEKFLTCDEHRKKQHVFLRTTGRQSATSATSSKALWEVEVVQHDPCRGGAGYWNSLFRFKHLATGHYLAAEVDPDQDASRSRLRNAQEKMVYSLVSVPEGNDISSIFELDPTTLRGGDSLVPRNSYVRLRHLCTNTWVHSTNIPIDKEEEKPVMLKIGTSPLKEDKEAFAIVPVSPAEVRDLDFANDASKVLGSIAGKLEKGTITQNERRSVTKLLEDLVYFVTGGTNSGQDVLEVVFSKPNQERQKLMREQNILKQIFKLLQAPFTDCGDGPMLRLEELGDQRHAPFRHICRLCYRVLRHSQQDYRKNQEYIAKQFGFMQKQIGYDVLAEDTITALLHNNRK

What does the source list for `Nc1ncnc2c1ncn2[C@@H]1O[C@H](CO)[C@@H](O[C@H]2O[C@H](CO)[C@@H](OP(=O)(O)O)[C@H](OP(=O)(O)O)[C@H]2O)[C@H]1OP(=O)(O)O` [AdA, adenophostin A]?
Kd [1]: 9.48 nM; Relative affinity ΔpKd, R568Q / wild-type IBC ([1]; IBC^R568Q vs IBC, CLM): 1.49 ± 0.11; fold reduction of affinity by the R568Q mutation ([1]; IBC^R568Q vs IBC, CLM): ~30 fold and 31 fold; nHill ± SEM ([1]; IBC^R568Q, CLM): 1.3 ± 0.6; nHill ± SEM ([2]; CLM): 1.3 ± 0.2; Kd ([2]; Kd, CLM): 3.44 nM; fold greater affinity than IP3 ([2]; TEM): about 15 fold; nHill ± SEM ([2]; TEM): 1.0 ± 0.1; Kd ([2]; pKd ± SEM, TEM): 0.141 nM; Binding ΔpKd, IP3 / AdA ([2]; CLM): 1.14 ± 0.21; Binding ΔpKd, IP3 / AdA ([2]; TEM): 1.18 ± 0.12; fold greater affinity than IP3 [3]: ~20 fold; nHill ± SEM [3]: 1.3 ± 0.3; Kd ([3]; Kd): 0.31 nM; Binding ΔpKd, IP3 / AdA ([3]; pair IP3 / AdA): 1.37 ± 0.07; EC50 [4]: 20 nM; Relative potency ΔpEC50, R568Q / wild-type IP3R1 ([4]; Ca2+ release, IP3R1^R568Q vs IP3R1): 0.81 ± 0.07; fold reduction of potency in IP3R1^R568Q cells ([4]; Ca2+ release, vs wild-type IP3R1): sixfold; Ca2+ release nHill ± SEM ([4]; IP3R1^R568Q): 1.0 ± 0.2; Release (%) ([4]; maximal Ca2+ release, IP3R1^R568Q): 53 ± 3%; fold greater affinity than IP3 [5]: about 18 fold; Kd [6]: 2.81 nM; nHill ± SEM ([6]; NT^R568Q, TEM): 1.3 ± 0.2; Binding nHill ± SEM [7]: 1.5 ± 0.1; EC50 ([8]; Ca2+ release EC50, DT40 cells expressing wild-type IP3R1): 3 nM; EC50 ([8]; Ca2+ release pEC50 ± SEM, permeabilized DT40-IP3R1 cells, CLM): 3.09 nM; fold more potent than IP3 in functional assays ([8]; CLM): ~12 fold; fold more potent than IP3 in functional assays ([8]; CLM, listed as Adenophostin A): at least 12 fold; Ca2+ release, Release (%) ([8]; maximal Ca2+ release, fraction of ATP-dependent uptake, wild-type IP3R1): 78 ± 3%; Ca2+ release ΔpEC50, IP3 / AdA ([8]; pair IP3 / AdA, DT40-IP3R1 cells): 1.09 ± 0.05; Ca2+ release nHill ± SEM ([8]; permeabilized DT40-IP3R1 cells, CLM): 1.4 ± 0.1; Kd ([9]; Kd): 16.5 nM; nHill ± SEM [9]: 0.9 ± 0.1; Relative affinity ΔpKd, R504Q / wild-type IBC ([10]; IBC^R504Q vs IBC): 2.55 ± 0.05; fold reduction of affinity by the R504Q mutation ([10]; IBC^R504Q vs IBC): 353 fold; nHill ± SEM ([10]; IBC^R504Q): 1.5 ± 0.2; Kd ([10]; Kd, IBC^R504Q): 149 nM; EC50 [11]: 604 nM; Relative potency ΔpEC50, R504Q / wild-type IP3R1 ([11]; Ca2+ release, IP3R1^R504Q vs IP3R1): 2.29 ± 0.06; Ca2+ release nHill ± SEM ([11]; IP3R1^R504Q): 1.3 ± 0.2; Release (%) ([11]; maximal Ca2+ release, IP3R1^R504Q): 61 ± 3%
